Measurements: ChEMBL document CHEMBL4616666, “Discovery of SHP2-D26 as a First, Potent, and Effective PROTAC Degrader of SHP2 Protein” (J Med Chem, 2020)
pIC50: −log10 of the molar value. Calls of active or inactive are those of the source. The calls are words filed in the database; no cut-off is given here.

Experiments:
[1] = target: T1, von Hippel-Lindau disease tumor suppressor/Tyrosine-protein phosphatase non-receptor type 11 (Homo sapiens, UniProt Q06124+P40337); experiment: Protac activity at VHL1/SHP2 in human KYSE520 cells assessed as induction of SHP2 degradation at 0.1 uM measured after 6 hrs by Western blot analysis relative to control; type: cell-based
Method in brief: (§1)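 KYSE520 cells in RPMI 1640 + 10% FBS, 37 °C, 5% CO2, were exposed to degrader for 6 h. SHP2 was measured by Western blot and densitometry, with background-subtracted band normalized to net GAPDH band. Values are the average of three independent experiments.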
Target sequence in this assay (P40337 whole entry partner, one chain of several): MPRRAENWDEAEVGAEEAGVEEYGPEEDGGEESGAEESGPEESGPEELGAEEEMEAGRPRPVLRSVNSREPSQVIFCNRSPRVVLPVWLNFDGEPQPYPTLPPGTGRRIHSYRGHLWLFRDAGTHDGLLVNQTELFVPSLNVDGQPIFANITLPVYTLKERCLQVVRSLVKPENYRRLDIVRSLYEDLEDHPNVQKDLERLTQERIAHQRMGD

[2] = target: T1, von Hippel-Lindau disease tumor suppressor/Tyrosine-protein phosphatase non-receptor type 11; experiment: Protac activity at VHL1/SHP2 in human KYSE520 cells assessed as induction of SHP2 degradation at 1 uM measured after 6 hrs by Western blot analysis relative to control; type: cell-based; method in brief: as §1
Target sequence in this assay (P40337 whole entry partner, one chain of several): as above

[3] = target: T1, von Hippel-Lindau disease tumor suppressor/Tyrosine-protein phosphatase non-receptor type 11; experiment: Protac activity at VHL1/SHP2 in human MV4-11 cells assessed as induction of SHP2 degradation at 0.1 uM measured after 24 hrs by Western blot analysis relative to control; type: cell-based
Method in brief: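 MV4;11 cells in IMDM + 10% FBS were exposed to degrader for 24 h. SHP2 was quantified by Western blot densitometry, with background-subtracted band divided by net GAPDH loading-control band. Average of three independent experiments.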
Target sequence in this assay (P40337 whole entry partner, one chain of several): as above

[4] = Aqueous solubility of the compound; type: physicochemical; conditions: buffer
[5] = target: T1, von Hippel-Lindau disease tumor suppressor/Tyrosine-protein phosphatase non-receptor type 11; experiment: Protac activity at VHL1/SHP2 in human KYSE520 cells assessed as induction of SHP2 degradation measured after 12 hrs by Western blot analysis; type: cell-based
Method in brief: (§2)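 Dose–response: KYSE520 (RPMI 1640) or MV4;11 (IMDM) cells, with 10% FBS, were treated across a concentration range for 12 h. SHP2 was measured by Western blot and densitometry, normalized to GAPDH band density.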

[6] = target: T1, von Hippel-Lindau disease tumor suppressor/Tyrosine-protein phosphatase non-receptor type 11; experiment: Protac activity at VHL1/SHP2 in human MV4-11 cells assessed as induction of SHP2 degradation measured after 12 hrs by Western blot analysis; type: cell-based; method in brief: as §2
[7] = target: T1, von Hippel-Lindau disease tumor suppressor/Tyrosine-protein phosphatase non-receptor type 11; experiment: Protac activity at VHL1/SHP2 in human KYSE520 cells assessed as induction of SHP2 degradation at 100 nM measured within 4 hrs by Western blot analysis; type: cell-based
Method in brief: (§3)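 Kinetics: cells were seeded overnight in 6-well plates, then given degrader at 100 nM for 2, 4, 8, 12 and 24 h. Harvested cells were lysed in RIPA with protease/phosphatase inhibitors and SHP2 was read by Western blot against GAPDH loading control. KYSE520 were grown in RPMI 1640 and MV4;11 in IMDM, both with 10% FBS.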
Target sequence in this assay (P40337 whole entry partner, one chain of several): as above

[8] = target: T1, von Hippel-Lindau disease tumor suppressor/Tyrosine-protein phosphatase non-receptor type 11; experiment: Protac activity at VHL1/SHP2 in human KYSE520 cells assessed as induction of SHP2 degradation at 100 nM measured after 8 hrs by Western blot analysis relative to control; type: cell-based; method in brief: as §3
Target sequence in this assay (P40337 whole entry partner, one chain of several): as above

[9] = target: T1, von Hippel-Lindau disease tumor suppressor/Tyrosine-protein phosphatase non-receptor type 11; experiment: Protac activity at VHL1/SHP2 in human MV4-11 cells assessed as induction of SHP2 degradation at 100 nM measured after 4 to 8 hrs by Western blot analysis; type: cell-based; method in brief: as §3
Target sequence in this assay (P40337 whole entry partner, one chain of several): as above

[10] = target: T1, von Hippel-Lindau disease tumor suppressor/Tyrosine-protein phosphatase non-receptor type 11; experiment: Protac activity at VHL1/SHP2 in human KYSE520 cells assessed as induction of SHP2 degradation at 0.1 uM measured after 3 hrs in presence of VHL-1 ligand by Western blot analysis; type: cell-based
Method in brief: (§4)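 KYSE520 cells in RPMI 1640 + 10% FBS were pretreated 1 h with VHL-1 ligand (10 μM), SHP2 inhibitor (10 μM), MLN4924 (0.5 μM) or MG132, then given degrader at 0.1 μM for 3 h. Cells were lysed in RIPA with protease/phosphatase inhibitors and run on 4–12% SDS–PAGE/PVDF Western blot for SHP2, with GAPDH as loading control.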

[11] = target: T1, von Hippel-Lindau disease tumor suppressor/Tyrosine-protein phosphatase non-receptor type 11; experiment: Protac activity at VHL1/SHP2 in human KYSE520 cells assessed as induction of SHP2 degradation at 0.1 uM measured after 3 hrs in presence of SHP2 inhibitor by Western blot analysis; type: cell-based; method in brief: as §4
[12] = target: T1, von Hippel-Lindau disease tumor suppressor/Tyrosine-protein phosphatase non-receptor type 11; experiment: Protac activity at VHL1/SHP2 in human KYSE520 cells assessed as induction of SHP2 degradation at 0.1 uM measured after 3 hrs in presence of E1 inhibitor MLN4924 by Western blot analysis; type: cell-based; method in brief: as §4
[13] = target: T1, von Hippel-Lindau disease tumor suppressor/Tyrosine-protein phosphatase non-receptor type 11; experiment: Protac activity at VHL1/SHP2 in human KYSE520 cells assessed as induction of SHP2 degradation at 0.1 uM measured after 3 hrs in presence of proteasome inhibitor MG132 by Western blot analysis; type: cell-based; method in brief: as §4
[14] = target: T1, von Hippel-Lindau disease tumor suppressor/Tyrosine-protein phosphatase non-receptor type 11; experiment: Protac activity at VHL1/SHP2 in human KYSE520 cells assessed as reduction in ERK phosphorylation measured after 48 hrs by Western blot analysis; type: cell-based
[15] = target: T1, von Hippel-Lindau disease tumor suppressor/Tyrosine-protein phosphatase non-receptor type 11; experiment: Protac activity at VHL1/SHP2 in human MV4-11 cells assessed as reduction in ERK phosphorylation measured after 48 hrs by Western blot analysis; type: cell-based
[16] = target: T1, von Hippel-Lindau disease tumor suppressor/Tyrosine-protein phosphatase non-receptor type 11; experiment: Protac activity at VHL1/SHP2 in human KYSE520 cells assessed as reduction in ERK phosphorylation at 100 nM measured after 48 hrs by Western blot analysis; type: cell-based
[17] = target: T1, von Hippel-Lindau disease tumor suppressor/Tyrosine-protein phosphatase non-receptor type 11; experiment: Protac activity at VHL1/SHP2 in human MV4-11 cells assessed as reduction in ERK phosphorylation at 100 nM measured after 48 hrs by Western blot analysis relative to control; type: cell-based; set-up: scale not given: the % may be the effect or the level left
[18] = target: T2, Tyrosine-protein phosphatase non-receptor type 11 (Homo sapiens) (UniProt Q06124); experiment: Inhibition of SHP2 in human MV4-11 cells assessed as reduction in ERK phosphorylation at >3000 nM measured after 48 hrs by Western blot analysis relative to control; type: cell-based
T2 sequence (whole entry): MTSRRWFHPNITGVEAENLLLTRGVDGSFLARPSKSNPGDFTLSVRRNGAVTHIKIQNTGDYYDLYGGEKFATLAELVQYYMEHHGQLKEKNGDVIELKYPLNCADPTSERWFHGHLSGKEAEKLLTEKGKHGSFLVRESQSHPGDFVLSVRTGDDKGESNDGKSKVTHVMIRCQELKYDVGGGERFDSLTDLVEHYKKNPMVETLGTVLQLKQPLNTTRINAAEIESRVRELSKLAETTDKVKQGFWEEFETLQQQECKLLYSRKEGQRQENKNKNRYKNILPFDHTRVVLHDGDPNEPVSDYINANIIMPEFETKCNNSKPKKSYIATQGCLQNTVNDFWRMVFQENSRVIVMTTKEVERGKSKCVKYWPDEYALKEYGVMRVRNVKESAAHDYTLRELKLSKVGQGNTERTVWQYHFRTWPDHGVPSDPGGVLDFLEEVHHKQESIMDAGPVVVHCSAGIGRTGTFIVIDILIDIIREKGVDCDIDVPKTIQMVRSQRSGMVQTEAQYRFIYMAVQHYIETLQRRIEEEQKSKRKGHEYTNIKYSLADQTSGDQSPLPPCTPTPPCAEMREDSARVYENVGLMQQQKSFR

KYSE-520 cell line [19] = experiment: Growth inhibition of human KYSE520 cells measured after 4 days by WST8 assay; conditions: KYSE-520, 96 h
MV4-11 [20] = experiment: Growth inhibition of human MV4-11 cells measured after 4 days by WST8 assay; conditions: MV4-11, 96 h
KYSE-520 cell line [21] = experiment: Potency index, ratio of SHP099 IC50 to test compound IC50 for growth inhibition of human KYSE520 cells; type: functional
MV4-11 [22] = experiment: Potency index, ratio of SHP099 IC50 to test compound IC50 for growth inhibition of human MV4-11 cells; type: functional

Compound: Cc1ncsc1-c1ccc([C@H](C)NC(=O)[C@@H]2C[C@@H](O)CN2C(=O)[C@@H](NC(=O)CCCCCCCCN2CCN(C(=O)CCC(=O)Nc3cccc(Sc4ncc(N5CCC(C)(N)CC5)nc4N)c3Cl)CC2)C(C)(C)C)cc1 (single isomer, unassigned)
- Activity [1]: > 95%
- Activity [2]: > 95%
- Activity [3]: > 95%
- solubility [4]: Soluble
- Activity [5]: Dose-dependent effect
- DC50 [5]: 6 nM
- Activity [6]: Dose-dependent effect
- DC50 [6]: 2.6 nM
- Activity [7]: Active
- Activity [8]: 100%
- Activity [9]: Active
- Activity [10]: inactive
- Activity [11]: inactive
- Activity [12]: inactive
- Activity [13]: inactive
- Activity [14]: Dose-dependent effect
- Activity [15]: Dose-dependent effect
- Activity [16]: Active
- Activity [17]: 100%
- inhibition [18]: 100%
- pIC50 (KYSE-520 cell line [19]): 6.18
- pIC50 (MV4-11 [20]): 8.00
- Ratio IC50 (KYSE-520 cell line [21]): 28
- Ratio IC50 (MV4-11 [22]): 100
